This note sets out measurements from ChEMBL document CHEMBL2434876, “Design, synthesis and biological evaluation of 2-substituted quinolines as potential antileishmanial agents” (Eur J Med Chem, 2013).

The nature of data set [1]: Volume of distribution at steady state in Swiss Albino mouse at 10 mg/kg, iv by LC-MS/MS analysis. The format is ADME, organism-based. Details: dose 10 mg/kg, route intravenous. To be noted: in vivo, read-out: Vdss. The gist of the method:
(§1)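 Male Swiss Albino mice, 8-12 weeks, 30-40 g, fasted 4 h pre-dose and fed 4 h post-dose. Parallel groups: 10 mg/kg IV tail-vein bolus or 50 mg/kg oral gavage. Sparse sampling, 3 mice per time point, from 0.083 (IV only) to 24 h. K2EDTA plasma analysed by LC-MS/MS (calibration 1–1000 ng/mL). Non-compartmental parameters; bioavailability from dose-normalized AUC ratio versus IV.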

A short description of data set [2]: Plasma clearance in Swiss Albino mouse at 10 mg/kg, iv by LC-MS/MS analysis. Type of data set: ADME, organism-based. Also on record: dose 10 mg/kg, route intravenous. The essentials: as §1
Data set [3] in a line: Elimination half life in Swiss Albino mouse at 10 mg/kg, iv by LC-MS/MS analysis. Details: dose 10 mg/kg, route intravenous. To be noted: in vivo, read-out: beta t1/2 (converted). Type of data set: ADME, organism-based. The essentials: as §1
Data set [4] is described as follows: AUC (infinity) in Swiss Albino mouse at 10 mg/kg, iv by LC-MS/MS analysis. Type of data set: ADME, organism-based. Details: time infinity, dose 10 mg/kg, route intravenous. To be noted: plasma. The gist of the method: as §1
Data set [5] in a line: AUClast in Swiss Albino mouse at 10 mg/kg, iv by LC-MS/MS analysis. Details: time 0 - last, dose 10 mg/kg, route intravenous. The note with it: plasma. Type of data set: ADME, organism-based. The essentials: as §1
Data set [6] in a line: AUClast in Swiss Albino mouse at 50 mg/kg, po by LC-MS/MS analysis. To be noted: plasma. Type of data set: ADME, organism-based. Details: time 0 - last, dose 50 mg/kg, route oral. The gist of the method: as §1
Data set [7] can be described thus: Cmax in Swiss Albino mouse at 50 mg/kg, po by LC-MS/MS analysis. The format is ADME, organism-based. The note with it: in vivo. Also on record: dose 50 mg/kg, route oral. The gist of the method: as §1
Data set [8] is described as follows: Cmax in Swiss Albino mouse at 10 mg/kg, iv by LC-MS/MS analysis. Details: dose 10 mg/kg, route intravenous. The format is ADME, organism-based. To be noted: in vivo. The essentials: as §1
The nature of data set [9]: Tmax in Swiss Albino mouse at 50 mg/kg, po by LC-MS/MS analysis. Type of data set: ADME, organism-based. Also on record: dose 50 mg/kg, route oral. To be noted: in vivo. The essentials: as §1
The nature of data set [10]: Tmax in Swiss Albino mouse at 10 mg/kg, iv by LC-MS/MS analysis. Type of data set: ADME, organism-based. Also on record: dose 10 mg/kg, route intravenous. To be noted: in vivo. The gist of the method: as §1
A short description of data set [11]: Metabolic stability in whole blood (unknown origin). Type of data set: ADME, tissue-based.
Data set [12] in a line: Metabolic stability in plasma (unknown origin). Type of data set: ADME, cell-free.
Data set [13] has as its system Leishmania donovani. Description: Antileishmanial activity against Leishmania donovani MHOM/IN/80/Dd8 amastigotes infected in golden hamster assessed as parasite growth inhibition at 50 mg/kg, ip bid for 5 days measured on day 7 by Giemsa staining assay. To be noted: MHOM/IN/80/Dd8, ip, route intraperitoneal, read-out: GI. Type of data set: functional. The essentials: (§2)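 Inbred golden hamsters, 40-45 g, infected intracardially with 1 x 10^7 L. donovani amastigotes. Animals with +1 spleen biopsy grade (5-15 amastigotes/100 nuclei) were randomized, 5-6 per group. Dosing in distilled water/PBS began 48 h after biopsy and ran 5 consecutive days. Post-treatment spleen biopsy on day 7, Giemsa count; percent inhibition corrected for initial count and untreated-control increase.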

Data set [14] has as its system Leishmania donovani. Description: Antileishmanial activity against Leishmania donovani MHOM/IN/80/Dd8 amastigotes infected in golden hamster assessed as parasite growth inhibition at 50 mg/kg, ip qd for 5 days measured on day 7 by Giemsa staining assay. The format is functional. The note with it: MHOM/IN/80/Dd8, ip, route intraperitoneal, read-out: GI. The gist of the method: as §2

A short description of data set [15]: Oral bioavailability in Swiss Albino mouse at 50 mg/kg by LC-MS/MS analysis. Type of data set: ADME, organism-based. To be noted: in vivo. The essentials: as §1
Data set [16] is described as follows: Drug metabolism in hamster liver microsomes at 1 uM after 30 mins by LC-MS/MS analysis. Type of data set: ADME, Microsome. To be noted: cricetinae, read-out: Drug metabolism. The gist of the method:
(§3)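 Liver microsomes (1 mg/mL protein) in sodium phosphate buffer pH 7.4 with 5 mM NADPH, preincubated 10 min at 37°C. Test compound taken from a 200 µM acetonitrile:DMSO (96:4) stock. Samples analysed by LC/MS/MS as analyte/internal standard peak-area ratio. Percent metabolized at 30 min relative to 0 min; NADPH-free controls run in parallel.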
A general note: Liver microsomes are vesicles of endoplasmic reticulum, rich in cytochrome P450 enzymes.

A short description of data set [17]: Drug metabolism in human liver microsomes at 1 uM after 30 mins by LC-MS/MS analysis. Type of data set: ADME, Microsome. To be noted: read-out: Drug metabolism. The essentials: as §3
Data set [18] in a line: Drug metabolism in mouse liver microsomes at 1 uM after 30 mins by LC-MS/MS analysis. The format is ADME, Microsome. To be noted: read-out: Drug metabolism. The essentials: as §3
A short description of data set [19]: Selectivity index, ratio of CC50 for African green monkey Vero cells to IC50 for Leishmania donovani MHOM/IN/80/Dd8 amastigotes. The format is functional. The essentials: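 Selectivity index is Vero CC50 divided by IC50 against intracellular L. donovani amastigotes in J774A.1 cells, each measured over 72 h.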
Data set [20] in a line: Cytotoxicity against African green monkey Vero cells after 72 hrs by MTT assay. The format is cell-based. The note with it: chlorocebus sabaeus. The gist of the method:
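Exponentially growing Vero cells (1 x 10^5/well) exposed 72 h at 37°C, 5% CO2, to 7-point threefold dilutions from 400 µM (DMSO stocks diluted in medium), with DMSO vehicle controls. MTT added for 2 h, formazan dissolved in DMSO, absorbance read at 544 nm. CC50 is the concentration halving viability versus medium-only cells; mean of two independent experiments.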

The subject of data set [21] is Leishmania donovani. Description: Antileishmanial activity against Leishmania donovani MHOM/IN/80/Dd8 amastigotes infected in mouse J774A1 cells assessed as parasite growth inhibition after 72 hrs by luciferase reporter gene assay. Type of data set: functional, organism-based. The note with it: MHOM/IN/80/Dd8, J774.A1, 72 h. The essentials:
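J774A.1 macrophages (4 x 10^3/well) in RPMI-1640 with 10% FCS for 24 h, then infected with stationary-phase luciferase-expressing promastigotes (4 x 10^4/well). Non-internalized parasites washed off after 24 h. Compounds given as 7-point serial dilution from 100 µM for 72 h at 37°C. Steady-Glo luminescence read; IC50 from four-parameter Hill fit, mean of two independent experiments.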
(In general: Reporter assays use an easily measured gene product as a stand-in for the process of interest.)

The structures appear in SMILES notation.

For orientation: clearance means the volume of plasma or blood freed of the substance per unit of time. One may read the AUC(0-inf) as the area under the concentration-time curve extrapolated to infinity. As a reminder, the AUC(0-t) is exposure summed from dosing to a finite time, without extrapolation to infinity. Usually Cmax stands for the maximum level reached in the sampled fluid or tissue. Usually Tmax stands for the time at which the peak concentration occurs. The term bioavailability denotes dose-corrected exposure relative to a reference, in per cent. By CC50 is commonly meant the concentration that lowers cell viability or growth by half. Broadly, the IC50 is the midpoint of a concentration-inhibition curve.

For `OC/C=C/c1cc(N2CCOCC2)c2cc(Cl)c(F)cc2n1`, the Vd in [1] stood at 7.54 L/kg. Also, the clearance in data set [2] came to 865 mL/min/kg. Moreover, the half-life in [3] was 28.2 min. In data set [4], this compound returned an AUC(0-inf) of 193 ng·h/mL. The AUC(0-t) in [5] was determined as 193 ng·h/mL; in data set [6], 6.88 ng·h/mL. Moreover, the Cmax in data set [7] came to 19.7 ng/mL; in data set [8], 2230 ng/mL. The Tmax in data set [9] came to 15 min; in [10], 4.8 min. Also, the Stability entry is reported as “Unstable” in data set [11] and “Stable” in data set [12]. Also, the inhibition in vivo at 50 mg/kg in data set [13] stood at 77.2%; in data set [14], 25.4%. For the same compound, the bioavailability in data set [15] worked out at 0.7%. In addition, the metabolised at 0.5 h, 1 µM in data set [16] is 66%; in data set [17] it was 35%; in data set [18], 45%. For the same compound, the “Ratio CC50/IC50” value in data set [19] was 187.5. The same compound had a CC50 at 72 h in data set [20] of 41.2 µM. In addition, the IC50 in data set [21] was 0.22 µM.
